The source of these data is ChEMBL document CHEMBL1821701, “Stereochemical analysis of leubethanol, an anti-TB-active serrulatane, from Leucophyllum frutescens” (2011).

The subject of this assay is Mycobacterium tuberculosis. The assay is described as follows: Antitubercular activity against drug sensitive Mycobacterium tuberculosis H37Rv ATCC 27294 by microplate Alamar blue assay. It is filed as functional. The method, boiled down: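 Modified microplate Alamar Blue assay. H37Rv ATCC 27294 is susceptible to streptomycin, isoniazid, rifampin, ethambutol and pyrazinamide. Clinical isolate CIBIN/UMF15:99 is resistant to the same five drugs. Test stocks were 2 mg/mL in 20% DMSO in Middlebrook 7H9 broth, filter-sterilized. Final concentrations ran from 100 to 0.78 µg/mL. Read-out was MIC, at least in triplicate.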

≈ marks a conversion by molar mass, not a printed value.

In general, MIC refers to the smallest concentration in the dilution series that meets the test's criterion for growth inhibition. Low readings indicate a more susceptible organism, high ones a less susceptible organism. `NNC(=O)c1ccncc1` [ISONIAZID] had an MIC of 0.06 µg/mL (≈ 0.438 µM).

For the compound `CO[C@H]1/C=C/O[C@@]2(C)Oc3c(C)c(O)c4c(O)c(c(/C=N/N5CCN(C)CC5)c(O)c4c3C2=O)NC(=O)/C(C)=C\C=C\[C@H](C)[C@H](O)[C@@H](C)[C@@H](O)[C@@H](C)[C@H](OC(C)=O)[C@@H]1C` [RIFAMPIN], the MIC turned out to be 0.06 µg/mL (≈ 0.0729 µM).

`CN[C@@H]1[C@H](O[C@H]2[C@H](O[C@H]3[C@H](O)[C@@H](O)[C@H](N=C(N)N)[C@@H](O)[C@@H]3N=C(N)N)O[C@@H](C)[C@]2(O)C=O)O[C@@H](CO)[C@H](O)[C@H]1O` [STREPTOMYCIN] came in with an MIC of 0.5 µg/mL (≈ 0.86 µM). This MIC is about 8.3-fold higher than that of the compound before.

For the compound `CC(C)=CCC[C@H](C)[C@@H]1CC[C@@H](C)c2c(O)cc(C)cc21` [LEUBETHANOL], it took 12.5 µg/mL (≈ 43.6 µM) to inhibit growth (MIC).

In turn, `CC[C@@H](CO)NCCN[C@@H](CC)CO` [ETHAMBUTOL] had a minimum inhibitory concentration (MIC) of 2 µg/mL (≈ 9.79 µM). This MIC is about 6.2-fold lower than that of the compound before.
